Compound activity (PubChem BioAssay)
CHOP UPR activ: activators of apoptotic arm of unfolded protein response (CHOP). CHO-CHOP luciferase reporter, UPR activation, luminescence; percent of tunicamycin response over DMSO baseline. activation, % at 10 µM. 330,000 compounds, 0.34% hits;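 active means at 10 µM dose, activation of 40% or more, normalized to positive control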;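 further: 100% = tunicamycin at 10 µg/mL and 0% = DMSO alone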
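Assay system: CHO-CHOP cells, stable luciferase reporter of PERK-eIF2a-CHOP signalling / Buffer or medium: F12 plus 10% serum / Compound dosing: one dose, 10 µM in 0.5% DMSO / Times: 6 h compound treatment, 37 °C / Technique: luciferase luminescence / Read-out: % reporter activation, DMSO baseline versus tunicamycin full activation / Benchmarks: tunicamycin and DMSO controls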
ABHD5-PLIN5 inh: inhibitors of human ABHD5-perilipin-5 interaction; Q00G26+Q8WTS1; Split G. princeps luciferase complementation, luminescence, 4 h; inhibition, % at 4 µM; 360,000 compounds, 0.78% hits; AID 602281;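 active means inhibition above the mean inhibition across every tested compound plus 3 SD, cut at about 22% in these data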;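 further: 0% = DMSO only wells and the 100% control is not disclosed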
Target sequence (Q00G26 whole entry, looked up): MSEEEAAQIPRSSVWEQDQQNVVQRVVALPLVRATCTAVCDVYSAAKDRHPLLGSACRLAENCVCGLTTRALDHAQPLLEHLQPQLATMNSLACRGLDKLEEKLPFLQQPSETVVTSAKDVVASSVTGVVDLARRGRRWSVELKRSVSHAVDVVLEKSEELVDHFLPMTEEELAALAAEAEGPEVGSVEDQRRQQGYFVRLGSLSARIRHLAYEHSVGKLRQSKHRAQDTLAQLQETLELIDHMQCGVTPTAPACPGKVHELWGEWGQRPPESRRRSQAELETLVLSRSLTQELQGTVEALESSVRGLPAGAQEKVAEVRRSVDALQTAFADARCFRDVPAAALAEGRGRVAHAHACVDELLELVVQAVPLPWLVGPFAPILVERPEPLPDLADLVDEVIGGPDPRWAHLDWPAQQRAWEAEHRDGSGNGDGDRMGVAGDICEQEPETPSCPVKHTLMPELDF
Target sequence (Q8WTS1 whole entry, looked up): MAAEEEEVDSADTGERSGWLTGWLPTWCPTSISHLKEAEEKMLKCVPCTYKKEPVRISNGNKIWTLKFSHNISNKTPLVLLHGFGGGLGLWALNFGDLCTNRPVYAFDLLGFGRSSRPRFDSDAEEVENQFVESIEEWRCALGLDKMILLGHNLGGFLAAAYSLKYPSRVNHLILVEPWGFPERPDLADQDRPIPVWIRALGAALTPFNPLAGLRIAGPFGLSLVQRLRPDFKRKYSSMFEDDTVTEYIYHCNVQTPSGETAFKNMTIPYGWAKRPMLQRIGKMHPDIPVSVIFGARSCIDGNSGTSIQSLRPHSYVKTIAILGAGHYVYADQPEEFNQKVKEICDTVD
Granule exo inh: lytic granule exocytosis inhibition; TALL-104 LAMP-1 surface exposure, flow cytometry; cells stimulated with thapsigargin and PMA; inhibition, % at 10 µM; 360,000 compounds, 0.66% hits; AID 651702;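 active means inhibition above about 55%, limit read from the data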
UPR XBP1 act: adaptive UPR (XBP1) activation. activation, % at 20 µM. 330,000 compounds, 0.33% hits. CHO-XBP1 luciferase reporter, IRE1-XBP1 UPR activation, luminescence; percent of tunicamycin response, DMSO as zero;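 active means versus positive control, 20 µM dose yields 30% or more activation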;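 further: 100% = tunicamycin at 10 µg/mL and 0% = DMSO only wells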
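Material: CHO cell line with stable XBP1 luciferase reporter; schedule: 16-18 h cell attachment at 37 °C, then 6 h compound exposure; signal: glow luminescence from Steady-Glo reagent; medium: serum-containing F12 medium, 10% FBS; benchmarks: tunicamycin 10 µg/mL and vehicle-only wells; read-out: percent activation relative to tunicamycin reference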
Mdm2-MdmX inh: human Mdm2/MdmX binding inhibition; O15151+Q00987; SaOS-2 split-luciferase Mdm2/MdmX complementation, luminescence; inhibition, % at 8 µM; 330,000 compounds, 3% hits;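 active means inhibition of at least 50% at 8 µM in the primary screen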
Mdm2 MdmX conf: human Mdm2/MdmX binding inhibition, confirmed. 10,000 compounds, 55% hits. AID 489028. shares compounds with Mdm2-MdmX inh. inhibition, % at 8 µM. luminescent assay; in the data active means inhibition above about 40%
FLuc counter: full-length luciferase inhibition in Mdm2/MdmX counter-screen; shares compounds with Mdm2-MdmX inh; inhibition, % at 8 µM; 6,200 compounds, 77% hits; SaOS-2 full-length luciferase counterscreen, luminescence;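 active means mean inhibition at 8 µM reaching about 37%, which flags the compound as non-specific, limit read from the data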;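 further: p53-null SaOS-2 cells with luciferase driven by a doxycycline-inducible promoter; compound on cells about two nights before reading with doxycycline added after day one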
ABHD5-PLIN5 conf: confirmation of human ABHD5-PLIN5 interaction inhibitors | shares compounds with ABHD5-PLIN5 inh | biochemical ABHD5-PLIN5 interaction, luminescence | inhibition, % at 4 µM | 2,200 compounds, 67% hits; in the data active means inhibition above about 23%;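 further: 0% = DMSO vehicle wells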
HNF4 split-luc: active in HNF4 split-luciferase counter-screen for ABHD5-PLIN5 inhibitors; AID 651674; HNF4 dimerization, luminescence, biochemical; 2,200 compounds, 77% hits; inhibition, % at 4 µM; shares compounds with ABHD5-PLIN5 inh;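 active means mean inhibition across replicate wells exceeding the computed hit threshold, cut at about 13% in these data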;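 further: light from luciferase halves that rejoin when HNF4 fusion proteins dimerize; 0% = DMSO only wells and the 100% control is not given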
An asterisk follows results filed as active; · = not tested or not shown. Hits are enriched below; roughly 4% of the tested compounds scored in any of these assays.

SMILES | CHOP UPR activ | ABHD5-PLIN5 inh | Granule exo inh | UPR XBP1 act | Mdm2-MdmX inh | Mdm2 MdmX conf | FLuc counter | ABHD5-PLIN5 conf | HNF4 split-luc
COc1ccc(-c2cc3ccccc3n2CC(O)CN2CCCCC2)cc1 (configuration not stated) | -0.7 | 10.8 | 6.0 | 0.2 | 23.1 | · | · | · | ·
O=C(CC(Nc1ccc(Cl)cc1Cl)C(=O)O)c1ccccc1 (configuration not stated) | -4.2 | 77.9* | 13.1 | -3.9 | 71.4* | 79.5* | 63.4* | 15.9 | 80.2*
CN(C)CCNC(=O)c1ccc(COc2ccc(Cl)cc2Cl)cc1 | 0.1 | 26.8* | 1.4 | 2.3 | 62.4* | 17.6 | · | 15.5 | 1.9
O=C1C=CC(=O)N1CCNc1ncc(C(F)(F)F)cc1Cl | 35.0 | 45.2* | 24.8 | -10.8 | 62.6* | 67.6* | 52.8* | 61.4* | 107.0*
Cc1occc1C(=O)OCC(=O)Nc1ccc(F)cc1 | 2.2 | 6.7 | -2.8 | 4.0 | 0.8 | · | · | · | ·
CN(CC(=O)Nc1ccccc1C(=O)NC1CC1)Cc1ccccc1F | -0.8 | 1.5 | 1.3 | -5.5 | 17.1 | · | · | · | ·
CC(C)C(=O)NC(c1ccc(Cl)cc1Cl)c1ccc2cccnc2c1O (configuration not stated) | 2.2 | 29.3* | 49.1 | -0.2 | 83.8* | 90.5* | 22.5 | 15.1 | 5.0
C=CCN(CC=C)S(=O)(=O)c1ccc(NC(=S)NC(=O)/C=C/c2cccc3ccccc23)cc1 | 3.6 | -4.4 | -2.7 | 4.2 | 5.3 | · | · | · | ·
CC(=O)Nc1cccc(-c2ccnc3c2CC(C(=O)Nc2cccc(NS(C)(=O)=O)c2)O3)c1 (configuration not stated) | · | -1.0 | -1.3 | · | · | · | · | · | ·
COC(=O)c1cc(C)nc2c1C(=O)C(=O)C=C2N1CCOCC1 | -7.8 | 38.7* | -6.1 | -9.5 | 65.1* | 25.5 | · | 73.0* | 53.1*
CN(C)CCCNC(=O)C[C@H]1C[C@H](C(=O)N2CCOCC2)[C@@]2(CCC3CCCC3)c3[nH]c4cc(-c5ccco5)ccc4c3CCN2C1=O | 1.0 | 25.4* | 0.9 | -1.7 | 94.9* | 11.3 | · | 14.1 | 10.8
O=C(Cc1ccccc1)c1ccc2c(c1)OCCO2 | 4.1 | -1.1 | -3.5 | -3.3 | -15.3 | · | · | · | ·
COc1ccc(C(=O)NC(=S)NNC(=O)c2cnccn2)cc1OC | -1.8 | -1.1 | -2.2 | -0.3 | 33.9 | · | · | · | ·
Cc1ccc(C)c(NC(=O)CCC(=O)N/N=C/c2ccc[nH]2)c1 | -2.0 | 2.9 | -1.6 | -1.1 | 16.4 | · | · | · | ·
COc1ccc(OCC(=O)NNC(=O)c2ccccn2)cc1 | 0.4 | -2.7 | 1.1 | 2.5 | 27.6 | · | · | · | ·
CN(C)CCN(C(=O)c1ccc2ccccc2c1)c1nc2cc3c(cc2s1)OCCO3 | 1.7 | 3.6 | 1.1 | -2.9 | 2.6 | · | · | · | ·
CCC1CSC(Nc2ccc(C(=O)/C=C/c3ccc(Br)cc3)cc2)=N1 (configuration not stated) | 2.1 | 23.8* | 1.6 | 3.7 | 59.0* | 20.6 | · | 51.9* | 38.8*
CCSC1=C(C#N)C(c2ccc(C)s2)CC(=O)N1 (configuration not stated) | 0.0 | -4.7 | 1.0 | -4.5 | -18.9 | · | · | · | ·
O=C(N[C@@H](Cc1ccccc1)C(=O)CCl)OCc1ccccc1 | 158.2* | 65.5* | -0.1 | -12.8 | 95.8* | 84.7* | 20.2 | 96.5* | 106.5*
Cn1c(CCN2CCCC2)nc2cc(NS(=O)(=O)c3ccc(Cl)cc3)ccc21 | -1.1 | 27.2* | 1.0 | -4.3 | 68.8* | 32.0 | · | 18.4 | 16.3*
Cc1csc(NC(=O)c2ccc(Cl)cc2[N+](=O)[O-])n1 | 4.1 | -12.9 | 1.9 | -1.8 | -61.9 | · | · | · | ·
O=C(O)c1cccc2c1Oc1ccccc1S2(=O)=O | · | 0.6 | -2.0 | · | · | · | · | · | ·
CCOC(=O)c1sc2nc(C)cc(C)c2c1N | 1.1 | -6.0 | -3.3 | 7.1 | -32.7 | · | · | · | ·
O=C(NC(=S)N1CCN(c2c(Cl)cccc2[N+](=O)[O-])CC1)c1cccs1 | -0.5 | -5.8 | -0.4 | -1.1 | 28.0 | · | · | · | ·
CC(=O)OC(C[N+]1(C)CCCCCC1)c1ccccc1 (configuration not stated) | -1.7 | -7.0 | -0.3 | -3.7 | 0.5 | · | · | · | ·
SMILES | CHOP UPR activ | ABHD5-PLIN5 inh | Granule exo inh | UPR XBP1 act | Mdm2-MdmX inh | Mdm2 MdmX conf | FLuc counter | ABHD5-PLIN5 conf | HNF4 split-luc
COC(=O)c1ccc2c(c1)C(C)(C)C(/C=C/c1ccc(O)cc1)=[N+]2C | -10.8 | 70.9* | 24.4 | -6.7 | 84.9* | 100.2* | 51.0* | 101.8* | 100.6*
COC(=O)c1cc(=O)n(Cc2cccs2)c(=Nc2ccc(F)cc2)s1 | 18.4 | 44.8* | -0.9 | 10.2 | 50.3* | 11.8 | · | 64.5* | 43.7*
COc1cc(/C=C/C(=O)c2ccc(Cl)s2)cc(OC)c1O | 27.4 | 38.1* | 9.7 | 1.3 | 65.3* | 51.2* | 44.8* | 74.3* | 38.0*
CC1=NNC(=O)/C1=C\c1cn(-c2ccccc2)nc1-c1ccc(Cl)cc1 | -10.2 | 32.0* | 23.7 | -6.3 | 100.3* | 47.1* | 2.6 | 56.2* | 91.2*
COc1cc(/C=C/[N+](=O)[O-])ccc1OC(=O)/C=C/c1ccc(F)cc1 | 12.7 | 29.9* | 44.8 | -7.2 | 72.8* | 71.0* | 50.9* | 48.7* | 73.3*
CCCCCCCCCCCCCCCC[n+]1ccc(/C=N/O)cc1 | 24.4 | 30.6* | 9.2 | 7.6 | 96.5* | 100.0* | 7.5 | 11.0 | 7.2
CC1(C)CC(=O)C2=C(C1)c1c(ccc3ccccc13)NC2c1ccc(C(=O)O)cc1 (configuration not stated) | 0.0 | 1.4 | -9.3 | -2.4 | 0.7 | · | · | · | ·
COc1cc(CNCCN2CCOCC2)ccc1OCc1ccc(Cl)cc1Cl | 1.0 | 23.5* | 3.0 | 9.6 | 53.5* | 20.2 | · | 11.8 | 13.0*
COc1ccc(CNC(=O)C[C@H]2C[C@H](C(=O)N3CCOCC3)[C@@]3(CCC4CCCC4)c4[nH]c5cc(-c6ccco6)ccc5c4CCN3C2=O)cc1OC | 3.4 | 28.9* | 13.4 | 4.1 | 53.1* | 5.2 | · | 16.4 | 12.6*
O=C(C#Cc1ccccc1)c1ccco1 | -8.3 | 38.9* | -10.0 | -9.1 | 97.9* | 67.5* | 51.5* | 53.6* | 107.2*
COc1cc(/C=C2\CC/C(=C\c3cc(OC)c(O)c(OC)c3)C2=O)cc(OC)c1O | -3.9 | 32.0* | -1.4 | -2.0 | 96.9* | 62.1* | 25.6 | 39.4* | 39.1*
O=C(/C=C/c1cccc([N+](=O)[O-])c1)c1cccs1 | 24.8 | 74.2* | -2.1 | 17.1 | 73.6* | 57.4* | 73.8* | 97.3* | 102.2*
